Source: article PMC4764504 (Journal of medicinal chemistry, 2015)
“And” between values parts separate entries of the source, which are not always exact repeats. Equal entries are not always repeated.

How the values were obtained:
DBT glioma cells = experiment: Competitive amino acid cell uptake assays; assay type: cell-based, mouse; details: 60 s, 37 °C
Outline: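 Mouse DBT glioma cells were seeded at 1 × 10⁵ cells/well and grown 48 h in 10% FBS DMEM under 5% CO₂. Cells were washed twice in 37 °C buffer, then exposed for 60 s at 37 °C, pH 7.40, to the radiotracer. Buffers were Na phosphate-buffered saline or choline-substituted Na-free buffer. Controls had 10 mM sucrose; BCH was 10 mM. Cells were washed with ice-cold buffer, lysed in 0.2% SDS/0.2 M NaOH, γ-counted, and normalized to added activity and BCA protein. Values are % of control, triplicate × two plates.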

[1] = test system: BALB/c Mice with Subcutaneous Flank DBT Tumors; experiment: Whole body biodistribution in mice with subcutaneous DBT gliomas; assay type: in vivo, mouse; details: for biodistribution, tumor uptake: subcutaneous DBT tumor
Outline: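 Male BALB/c mice carried subcutaneous flank DBT tumors (5 × 10⁵ cells) and were used at day 14. Under 1% isoflurane–oxygen, each received ~56 μCi (2.07 MBq) of ⁷⁶Br-labelled or 45 μCi (1.67 MBq) of ¹²³I-labelled test compound by tail vein in 0.9% saline. Mice were killed at 5 min, 30 min, 1, 3 and 24 h (n = 4 per time). Tissues were weighed and γ-counted with decay correction, giving % ID/g.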

biodistribution, blood ([1]; 5 min after i.v. injection): 3.86 ± 0.50 % ID/g | biodistribution, blood ([1]; 30 min after i.v. injection): 1.07 ± 0.16 % ID/g | biodistribution, blood ([1]; 1 h after i.v. injection): 0.37 ± 0.05 % ID/g | biodistribution, blood ([1]; 3 h after i.v. injection): 0.07 ± 0.02 % ID/g | biodistribution, blood ([1]; 24 h after i.v. injection): 0.0005 ± 0.0000 % ID/g | biodistribution, bone ([1]; 5 min after i.v. injection): 1.94 ± 0.28 % ID/g | biodistribution, bone ([1]; 30 min after i.v. injection): 1.20 ± 0.21 % ID/g | biodistribution, bone ([1]; 1 h after i.v. injection): 0.55 ± 0.39 % ID/g | biodistribution, bone ([1]; 3 h after i.v. injection): 0.39 ± 0.35 % ID/g | biodistribution, bone ([1]; 24 h after i.v. injection): 0.0042 ± 0.0020 % ID/g | biodistribution, brain ([1]; 5 min after i.v. injection): 0.27 ± 0.03 % ID/g | biodistribution, brain ([1]; 30 min after i.v. injection): 0.17 ± 0.04 % ID/g | biodistribution, brain ([1]; 1 h after i.v. injection): 0.27 ± 0.35 % ID/g | biodistribution, brain ([1]; 3 h after i.v. injection): 0.07 ± 0.00 % ID/g | biodistribution, brain ([1]; 24 h after i.v. injection): 0.0010 ± 0.0003 % ID/g | biodistribution, fat ([1]; 5 min after i.v. injection): 0.87 ± 0.26 % ID/g | biodistribution, fat ([1]; 30 min after i.v. injection): 0.22 ± 0.09 % ID/g | biodistribution, fat ([1]; 1 h after i.v. injection): 0.19 ± 0.07 % ID/g | biodistribution, fat ([1]; 3 h after i.v. injection): 0.04 ± 0.01 % ID/g | biodistribution, heart ([1]; 5 min after i.v. injection): 2.30 ± 0.02 % ID/g | biodistribution, heart ([1]; 30 min after i.v. injection): 1.78 ± 0.35 % ID/g | biodistribution, heart ([1]; 1 h after i.v. injection): 0.90 ± 0.06 % ID/g | biodistribution, heart ([1]; 3 h after i.v. injection): 0.18 ± 0.05 % ID/g | biodistribution, heart ([1]; 24 h after i.v. injection): 0.0005 ± 0.0005 % ID/g | biodistribution, kidney ([1]; 5 min after i.v. injection): 31.27 ± 6.91 % ID/g | biodistribution, kidney ([1]; 30 min after i.v. injection): 9.90 ± 3.24 % ID/g | biodistribution, kidney ([1]; 1 h after i.v. injection): 2.68 ± 0.55 % ID/g | biodistribution, kidney ([1]; 3 h after i.v. injection): 0.39 ± 0.09 % ID/g | biodistribution, kidney ([1]; 24 h after i.v. injection): 0.0032 ± 0.0017 % ID/g | biodistribution, liver (all) ([1]; 5 min after i.v. injection): 2.83 ± 0.25 % ID/g | biodistribution, liver (all) ([1]; 30 min after i.v. injection): 0.91 ± 0.20 % ID/g | biodistribution, liver (all) ([1]; 1 h after i.v. injection): 0.25 ± 0.03 % ID/g | biodistribution, liver (all) ([1]; 3 h after i.v. injection): 0.07 ± 0.02 % ID/g | biodistribution, liver (all) ([1]; 24 h after i.v. injection): 0.0006 ± 0.0002 % ID/g | biodistribution, lung ([1]; 5 min after i.v. injection): 3.54 ± 0.31 % ID/g | biodistribution, lung ([1]; 30 min after i.v. injection): 1.01 ± 0.28 % ID/g | biodistribution, lung ([1]; 1 h after i.v. injection): 0.33 ± 0.06 % ID/g | biodistribution, lung ([1]; 3 h after i.v. injection): 0.06 ± 0.02 % ID/g | biodistribution, lung ([1]; 24 h after i.v. injection): 0.0007 ± 0.0006 % ID/g | biodistribution, muscle ([1]; 5 min after i.v. injection): 1.65 ± 0.05 % ID/g | biodistribution, muscle ([1]; 30 min after i.v. injection): 1.41 ± 0.22 % ID/g | biodistribution, muscle ([1]; 1 h after i.v. injection): 0.68 ± 0.17 % ID/g | biodistribution, muscle ([1]; 3 h after i.v. injection): 0.12 ± 0.06 % ID/g | biodistribution, muscle ([1]; 24 h after i.v. injection): 0.0011 ± 0.0006 % ID/g | biodistribution, pancreas ([1]; 5 min after i.v. injection): 29.26 ± 8.15 % ID/g | biodistribution, pancreas ([1]; 30 min after i.v. injection): 21.03 ± 4.38 % ID/g | biodistribution, pancreas ([1]; 1 h after i.v. injection): 5.75 ± 1.20 % ID/g | biodistribution, pancreas ([1]; 3 h after i.v. injection): 0.99 ± 0.46 % ID/g | biodistribution, pancreas ([1]; 24 h after i.v. injection): 0.0052 ± 0.0021 % ID/g | biodistribution, spleen ([1]; 5 min after i.v. injection): 3.92 ± 0.99 % ID/g | biodistribution, spleen ([1]; 30 min after i.v. injection): 2.23 ± 0.34 % ID/g | biodistribution, spleen ([1]; 1 h after i.v. injection): 0.68 ± 0.12 % ID/g | biodistribution, spleen ([1]; 3 h after i.v. injection): 0.15 ± 0.05 % ID/g | biodistribution, spleen ([1]; 24 h after i.v. injection): 0.0012 ± 0.0010 % ID/g | biodistribution, tumor uptake ([1]; 5 min after i.v. injection): 2.8 ± 0.8 % ID/g and 2.78 ± 0.83 % ID/g | biodistribution, tumor uptake ([1]; 30 min after i.v. injection): 2.7 ± 0.6 % ID/g and 2.68 ± 0.56 % ID/g | biodistribution, tumor uptake ([1]; 1 h after i.v. injection): 1.53 ± 0.66 % ID/g | biodistribution, tumor uptake ([1]; 3 h after i.v. injection): 0.65 ± 0.16 % ID/g | biodistribution, tumor uptake ([1]; 24 h after i.v. injection): 0.0012 ± 0.0007 % ID/g | biodistribution, thyroid ([1]; thyroid, 5 min after i.v. injection): 2.51 ± 0.39 % ID/g | thyroid uptake ([1]; thyroid, 5 min after injection): 2.5 ± 0.4 % ID/organ | biodistribution, thyroid ([1]; thyroid, 30 min after i.v. injection): 1.38 ± 0.38 % ID/g | biodistribution, thyroid ([1]; thyroid, 1 h after i.v. injection): 0.97 ± 0.28 % ID/g | biodistribution, thyroid ([1]; thyroid, 3 h after i.v. injection): 0.65 ± 0.29 % ID/g | thyroid activity ([1]; thyroid, 3 h after injection): approximately 0.7 % ID/organ | biodistribution, thyroid ([1]; thyroid, 24 h after i.v. injection): 0.6527 ± 0.2135 % ID/g | thyroid activity ([1]; thyroid, 24 h after injection): approximately 0.7 % ID/organ | thyroid activity as share of the administered activity ([1]; thyroid, 24 h after injection): less than 1%
Structure (SMILES): C[C@](N)(/C=C/[123I])C(=O)O [[^123I]8, (S)-amino-2-methyl-4-[^123I]iodo-3-(E)-butenoic acid, reference compound]
uptake relative to control (DBT glioma cells; Na BCH condition (BCH 10 mM, system L inhibitor, sodium buffer)): 39 ± 12% | uptake compared to sodium control (DBT glioma cells; choline + BCH (sodium-free, Cho-BCH)): 31 ± 12% | uptake compared to the sodium control (DBT glioma cells; choline control (sodium-free, Cho-sucrose)): 33 ± 6.6% | uptake relative to the control (DBT glioma cells; in the presence of MeAIB (10 mM, system A inhibitor), sodium buffer): 25 ± 3.4%
